Experiments:
[1] = (§1) Inhibition of HIV1 Nucleocapsid protein (11 to 55 residues) assessed as reduction in NC-induced cTAR DNA destabilization by measuring intrinsic fluorescence using Alexa488-5'-cTAR-3'-Dabcyl oligonucleotide as substrate at 20 degree C incubated for 15 mins by fluorescence assay; set-up: species or system Human immunodeficiency virus 1
Outline: (§2)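 Fluorescence NC-inhibition assay following destabilisation of cTAR DNA, the complement of the HIV-1 transactivation response element, dual-labelled with Alexa488 dye and Dabcyl quencher. NC protein at 1 μM, so the lowest measurable IC50 is 0.5 μM.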

[2] = tested on: Human immunodeficiency virus 1; assay: (§3) Antiviral activity against wild-type HIV1 NL4-3 infected in human TZM-bl cells infected with supernatants from virus-infected human MT2 cells treated with compound for 48 to 72 hrs assessed as reduction in viral replication after 2 days by bright Glo-luciferase reporter gene assay based BiCycle assay; type: functional, organism-based; conditions: Human immunodeficiency virus 1, NL4-3, TZM
Outline: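 Two-round cell assay over the full replication cycle: MT-2 T cells are infected with wild-type reference strain NL4-3 in the first round, and reporter TZM-bl cells are infected in the second round. Values are given as mean ± deviation.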

[3] = Cytotoxicity against human HeLa cells assessed as reduction in cell viability; type: cell-based
[4] = as §3, with “Selectivity index, ratio of CC50 for human HeLa cells assessed as reduction in cell viability to EC50 for” for “Antiviral activity against”; type: toxicity; conditions: read-out: Ratio CC50/EC50
Outline: (§4)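 Selectivity index is CC50 from the respective cytotoxicity assay (HeLa or PBMC) divided by EC50 from the two-round MT-2/TZM-bl NL4-3 assay.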

[5] = Cytotoxicity against phytohemagglutinin and interleukin-2-stimulated human PBMC cells assessed as reduction in cell viability measured after 7 days by MTS assay; type: cell-based
[6] = as §3, with “Selectivity index, ratio of CC50 for human PBMC cells stimulated with phytohemagglutinin and interleukin-2 assessed as reduction in cell viability measured after 7 days by MTS assay to EC50 for” for “Antiviral activity against”; type: toxicity; conditions: read-out: Ratio CC50/EC50; outline: as §4
[7] = tested on: Human immunodeficiency virus 1; assay: as §1; outline: as §2
[8] = Half life in mouse plasma at 3 uM by LC-MS/MS analysis; type: ADME, cell-free
[9] = Half life in human plasma at 3 uM by LC-MS/MS analysis; type: ADME, cell-free
[10] = Half life in mouse hepatocytes at 3 uM by LC-MS/MS analysis; type: ADME, cell-based, Hepatocyte
[11] = Half life in human hepatocytes at 3 uM by LC-MS/MS analysis; type: ADME, cell-based, Hepatocyte
[12] = target: Voltage-gated inwardly rectifying potassium channel KCNH2 (Homo sapiens, UniProt Q12809); assay: Displacement of Tracer Red from human ERG measured after 4 hrs by fluorescence polarization assay
Cytochrome P450 1A2 = target: T1, Cytochrome P450 1A2 (Homo sapiens, UniProt P05177); assay: Inhibition of human microsomal CYP1A2 expressed in baculovirus infected insect cells using luciferin-1A2 as substrate preincubated with enzyme-substrate mixture for 30 mins followed by further incubation with NADPH for 30 mins by CYP450 luciferase Glo assay; type: ADME
T1 sequence (P05177 whole entry): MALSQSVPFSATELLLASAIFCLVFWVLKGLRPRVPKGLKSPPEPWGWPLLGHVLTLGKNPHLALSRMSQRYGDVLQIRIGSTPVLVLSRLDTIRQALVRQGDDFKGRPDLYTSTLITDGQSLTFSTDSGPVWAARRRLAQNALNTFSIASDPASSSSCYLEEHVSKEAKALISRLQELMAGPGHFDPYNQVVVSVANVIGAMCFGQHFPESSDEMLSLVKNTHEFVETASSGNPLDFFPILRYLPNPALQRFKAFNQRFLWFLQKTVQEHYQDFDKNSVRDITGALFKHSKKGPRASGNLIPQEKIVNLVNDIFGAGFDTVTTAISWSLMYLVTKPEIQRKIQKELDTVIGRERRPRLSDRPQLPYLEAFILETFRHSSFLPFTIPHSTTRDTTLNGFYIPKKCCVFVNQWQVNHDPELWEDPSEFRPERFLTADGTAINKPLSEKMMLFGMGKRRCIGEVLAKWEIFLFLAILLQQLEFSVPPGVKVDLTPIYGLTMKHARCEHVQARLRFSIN

Cytochrome P450 2D6 = Cytochrome P450 2D6 (Homo sapiens, UniProt P10635); assay: Inhibition of human microsomal CYP2D6 expressed in baculovirus infected insect cells using luciferin-ME as substrate preincubated with enzyme/substrate mixture for 30 mins followed by further incubation with NADPH for 30 mins by CYP450 luciferase Glo assay; type: ADME
Cytochrome P450 3A4 = Cytochrome P450 3A4 (Homo sapiens, UniProt P08684); assay: Inhibition of human microsomal CYP3A4 expressed in baculovirus infected insect cells using luciferin-IPA as substrate preincubated with enzyme/substrate mixture for 30 mins followed by further incubation with NADPH for 30 mins by CYP450 luciferase Glo assay; type: ADME
[13] = tested on: Human immunodeficiency virus 1; assay: Antiviral activity against PI-resistant HIV1 11808; type: functional, organism-based; conditions: Human immunodeficiency virus 1, 11808
[14] = tested on: Human immunodeficiency virus 1; assay: Antiviral activity against NRTI-resistant HIV1 7401; type: functional, organism-based; conditions: Human immunodeficiency virus 1, 7401
[15] = tested on: Human immunodeficiency virus 1; assay: Antiviral activity against NNRTI-resistant HIV1 12231; type: functional, organism-based; conditions: Human immunodeficiency virus 1, 12231
[16] = tested on: Human immunodeficiency virus 1; assay: Antiviral activity against INI-resistant HIV1 11845; type: functional, organism-based; conditions: Human immunodeficiency virus 1, 11845
[17] = tested on: Human immunodeficiency virus 1; assay: as §1, with “Ratio” for “Inhibition”, “of IC50 for PI-resistant HIV1 11808 Nucleocapsid protein (11 to 55 residues) using Alexa488-5'-cTAR-3'-Dabcyl oligonucleotide as substrate to IC50 for” for “of”
[18] = tested on: Human immunodeficiency virus 1; assay: as §1, with “Ratio” for “Inhibition”, “of IC50 for NRTI-resistant HIV1 7401 Nucleocapsid protein (11 to 55 residues) using Alexa488-5'-cTAR-3'-Dabcyl oligonucleotide as substrate to IC50 for” for “of”
[19] = tested on: Human immunodeficiency virus 1; assay: as §1, with “Ratio” for “Inhibition”, “of IC50 for NNRTI-resistant HIV1 12231 Nucleocapsid protein (11 to 55 residues) using Alexa488-5'-cTAR-3'-Dabcyl oligonucleotide as substrate to IC50 for” for “of”
[20] = tested on: Human immunodeficiency virus 1; assay: as §1, with “Ratio” for “Inhibition”, “of IC50 for INI-resistant HIV1 11845 Nucleocapsid protein (11 to 55 residues) using Alexa488-5'-cTAR-3'-Dabcyl oligonucleotide as substrate to IC50 for” for “of”
[21] = Half life in C57BL/6 mouse at 2 mg/kg, iv or 5 mg/kg, po administered as single dose measured up to 24 hrs by LC-MS/MS analysis; type: ADME, organism-based; conditions: in vivo
[22] = Volume of distribution at steady state in C57BL/6 mouse at 2 mg/kg, iv or 5 mg/kg, po administered as single dose measured up to 24 hrs by LC-MS/MS analysis; type: ADME, organism-based; conditions: in vivo, read-out: Vdss
[23] = Clearance in C57BL/6 mouse at 2 mg/kg, iv or 5 mg/kg, po administered as single dose measured up to 24 hrs by LC-MS/MS analysis; type: ADME, organism-based; conditions: in vivo
[24] = Oral bioavailability in C57BL/6 mouse at 5 mg/kg administered as single dose measured up to 24 hrs by LC-MS/MS analysis; type: ADME, organism-based; conditions: in vivo
Outline: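 C57BL/6 mice were dosed 5 mg/kg orally, with a 2 mg/kg iv reference arm. Plasma was sampled at eight time points up to 24 h.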

Chain of Cytochrome P450 2D6 (P10635 whole entry): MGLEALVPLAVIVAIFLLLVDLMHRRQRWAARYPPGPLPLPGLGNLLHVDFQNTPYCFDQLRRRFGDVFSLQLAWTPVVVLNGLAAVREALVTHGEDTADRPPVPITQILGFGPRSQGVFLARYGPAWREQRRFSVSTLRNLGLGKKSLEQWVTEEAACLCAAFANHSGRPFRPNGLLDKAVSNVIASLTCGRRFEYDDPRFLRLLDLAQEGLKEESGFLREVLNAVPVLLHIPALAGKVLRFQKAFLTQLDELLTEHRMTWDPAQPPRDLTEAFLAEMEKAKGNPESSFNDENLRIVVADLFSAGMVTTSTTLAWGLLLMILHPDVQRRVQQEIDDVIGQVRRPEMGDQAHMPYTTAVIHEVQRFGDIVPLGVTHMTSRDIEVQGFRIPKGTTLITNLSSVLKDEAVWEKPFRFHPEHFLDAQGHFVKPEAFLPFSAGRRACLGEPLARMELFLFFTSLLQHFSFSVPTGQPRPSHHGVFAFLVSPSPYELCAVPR
Chain of Cytochrome P450 3A4 (P08684 whole entry): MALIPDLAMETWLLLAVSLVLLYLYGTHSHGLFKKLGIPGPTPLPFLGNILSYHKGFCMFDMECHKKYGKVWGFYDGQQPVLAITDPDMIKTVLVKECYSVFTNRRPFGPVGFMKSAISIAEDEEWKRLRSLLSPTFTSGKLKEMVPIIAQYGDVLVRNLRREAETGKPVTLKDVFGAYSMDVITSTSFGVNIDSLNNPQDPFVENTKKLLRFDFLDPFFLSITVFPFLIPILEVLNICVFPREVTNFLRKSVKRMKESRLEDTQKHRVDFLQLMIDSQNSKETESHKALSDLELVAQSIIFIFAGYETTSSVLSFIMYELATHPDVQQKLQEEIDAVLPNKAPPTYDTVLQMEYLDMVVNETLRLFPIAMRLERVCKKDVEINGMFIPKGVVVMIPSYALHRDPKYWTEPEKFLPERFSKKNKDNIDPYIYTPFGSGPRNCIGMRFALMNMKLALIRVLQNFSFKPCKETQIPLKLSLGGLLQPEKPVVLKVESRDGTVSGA
Chain of Voltage-gated inwardly rectifying potassium channel KCNH2 (Q12809 whole entry): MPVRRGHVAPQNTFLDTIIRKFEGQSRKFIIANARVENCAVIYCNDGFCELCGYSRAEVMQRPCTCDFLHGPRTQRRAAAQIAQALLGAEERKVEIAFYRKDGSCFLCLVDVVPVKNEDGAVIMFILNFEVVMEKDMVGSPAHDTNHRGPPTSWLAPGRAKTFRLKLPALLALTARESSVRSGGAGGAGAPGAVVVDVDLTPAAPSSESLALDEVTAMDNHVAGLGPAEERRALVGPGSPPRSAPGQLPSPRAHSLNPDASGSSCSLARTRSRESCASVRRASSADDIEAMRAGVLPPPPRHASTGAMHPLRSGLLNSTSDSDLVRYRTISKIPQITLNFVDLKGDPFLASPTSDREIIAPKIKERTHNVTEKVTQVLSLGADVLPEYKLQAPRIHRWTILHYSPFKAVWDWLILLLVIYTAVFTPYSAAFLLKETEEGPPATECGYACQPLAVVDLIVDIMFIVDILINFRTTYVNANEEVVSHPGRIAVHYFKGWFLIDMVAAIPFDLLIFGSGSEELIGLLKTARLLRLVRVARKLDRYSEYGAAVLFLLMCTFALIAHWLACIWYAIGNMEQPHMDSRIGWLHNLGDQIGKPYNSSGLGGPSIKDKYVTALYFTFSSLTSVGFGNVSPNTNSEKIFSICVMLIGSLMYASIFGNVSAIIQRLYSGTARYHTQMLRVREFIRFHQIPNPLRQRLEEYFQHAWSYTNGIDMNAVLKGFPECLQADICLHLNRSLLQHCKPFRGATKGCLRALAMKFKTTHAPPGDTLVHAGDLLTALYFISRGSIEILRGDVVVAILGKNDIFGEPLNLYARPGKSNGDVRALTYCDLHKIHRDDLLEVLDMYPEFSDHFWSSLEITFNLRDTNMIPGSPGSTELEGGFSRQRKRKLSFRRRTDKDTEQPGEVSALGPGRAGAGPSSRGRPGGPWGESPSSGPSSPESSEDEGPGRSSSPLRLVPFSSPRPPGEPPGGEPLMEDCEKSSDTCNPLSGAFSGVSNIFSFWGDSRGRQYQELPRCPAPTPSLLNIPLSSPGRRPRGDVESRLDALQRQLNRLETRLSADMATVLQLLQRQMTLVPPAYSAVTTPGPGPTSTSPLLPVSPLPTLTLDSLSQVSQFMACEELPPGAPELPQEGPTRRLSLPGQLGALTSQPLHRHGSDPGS

Compound: O=C(NCC1CCCCC1)c1nc(-c2cccnc2)nc(O)c1O
- IC50 [1]: Not Active

Compound: O=C(NCC1CCCCC1)c1nc(-c2ccncc2)nc(O)c1O
- IC50 [1]: Not Active

Compound: CC(c1ccccc1)c1nc(O)c(O)c(C(=O)NCC2CCCCC2)n1 (configuration not stated)
- IC50 [1]: Not Active

Compound: O=C(NCC1CCCCC1)c1nc(CCc2ccccc2)nc(O)c1O
- IC50 [1]: Not Active

Compound: CC(C)(C)c1nc(O)c(O)c(C(=O)NCC2CCCCC2)n1
- IC50 [1]: Not Active

Compound: CN(CC1CCCCC1)C(=O)c1nc(-c2ccccn2)nc(O)c1O
- IC50 [1]: Not Active

Compound: O=C(NCCC1CCCCC1)c1nc(-c2ccccn2)nc(O)c1O
- IC50 ([1]; read-out: IC50): 38 µM
- EC50 [2]: 2.3 µM
- CC50 [3]: 4.2 µM
- selectivity ratio [4]: 2
- CC50 at 168 h [5]: 11 µM
- selectivity ratio at 7 days [6]: 5

Compound: C[C@@H](NC(=O)c1nc(-c2ncccc2C(F)(F)F)nc(O)c1O)C1CCCCC1
- IC35 [7]: 20 µM

Compound: O=C(NC1CCCCC1)c1nc(-c2ccccn2)nc(O)c1O
- IC50 ([1]; read-out: IC50): 300 µM

Compound: Cc1ccnc(-c2nc(O)c(O)c(C(=O)N[C@H](C)C3CCCCC3)n2)c1
- IC50 ([1]; read-out: IC50): 8 µM
- EC50 [2]: 0.2 µM
- CC50 [3]: 2.7 µM
- selectivity ratio [4]: 13
- CC50 at 168 h [5]: 3.1 µM
- selectivity ratio at 7 days [6]: 16

Compound: C[C@@H](NC(=O)c1nc(-c2cc(C(F)(F)F)ccn2)nc(O)c1O)C1CCCCC1
- IC50 ([1]; read-out: IC50): 12 µM
- EC50 [2]: 0.4 µM
- CC50 [3]: 6 µM
- selectivity ratio [4]: 15
- CC50 at 168 h [5]: 1.1 µM
- selectivity ratio at 7 days [6]: 3
- half-life at 3 µM [8]: > 1 h
- half-life at 3 µM [9]: > 1 h
- half-life at 3 µM [10]: 2.4 h
- half-life at 3 µM [11]: > 4 h
- IC50 [12]: > 30 µM
- IC50 (Cytochrome P450 1A2): > 30 µM
- IC50 (Cytochrome P450 2D6): > 30 µM
- IC50 (Cytochrome P450 3A4): > 30 µM

Compound: C[C@@H](NC(=O)c1nc(-c2cc(Cl)ccn2)nc(O)c1O)C1CCCCC1
- IC50 ([1]; read-out: IC50): 2 µM
- EC50 [2]: 0.1 µM
- CC50 [3]: 3 µM
- selectivity ratio [4]: 30
- CC50 at 168 h [5]: 2.5 µM
- selectivity ratio at 7 days [6]: 25
- EC50 [13]: 0.02 µM
- EC50 [14]: 0.01 µM
- EC50 [15]: 0.08 µM
- EC50 [16]: 0.07 µM
- Ratio IC50 [17]: 0.2
- Ratio IC50 [18]: 0.1
- Ratio IC50 [19]: 0.8
- Ratio IC50 [20]: 0.7
- half-life at 3 µM [8]: > 6 h
- half-life at 3 µM [9]: > 6 h
- half-life at 3 µM [10]: 1.7 h
- half-life at 3 µM [11]: > 4 h
- IC50 [12]: > 30 µM
- IC50 (Cytochrome P450 1A2): > 30 µM
- IC50 (Cytochrome P450 2D6): > 30 µM
- IC50 (Cytochrome P450 3A4): > 30 µM
- half-life [21]: 3.1 h
- Vd [22]: 1.2 L/kg
- clearance [23]: 37.1 mL/min/kg
- bioavailability [24]: 40%

Compound: Cc1ccnc(-c2nc(O)c(O)c(C(=O)N[C@@H](C)C3CCCCC3)n2)c1
- IC50 ([1]; read-out: IC50): 41 µM

Compound: Cc1cccnc1-c1nc(O)c(O)c(C(=O)N[C@H](C)C2CCCCC2)n1
- IC50 ([1]; read-out: IC50): 21 µM

Source: ChEMBL document CHEMBL4613292, “5,6-Dihydroxypyrimidine Scaffold to Target HIV-1 Nucleocapsid Protein” (ACS Med Chem Lett, 2020)
